In the library only some 5.8% were active in any assay of this set; here they are far more common.
14-3-3 Bad inh: inhibitors of 14-3-3 zeta/Bad binding, primary screen, biochemical, TR-FRET, bovine 14-3-3 zeta; 14-3-3 protein zeta/delta (Bos taurus), P63103; TR-FRET 14-3-3zeta/Dy647-pBad peptide displacement, 1 h; inhibition, % at 21.7 µM; 0.71% of 220,000 active;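 active = inhibition above about 70%, limit read from the data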;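 note: 0% = full 14-3-3 plus peptide FRET controls and 100% = background without 14-3-3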
ROMK primary: ROMK potassium channel modulators, primary screen, cell-based, thallium flux, MLSMR library; 2% of 130,000 active; ATP-sensitive inward rectifier potassium channel 1 (Homo sapiens), P48048; B-score at 10 µM; Tet-inducible ROMK, thallium flux fluorescence; actives lie on both sides;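 active = signal ratio slope over the read window, or its plate-corrected B-score, at least 3 SD from the plate mean, either direction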;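 note: B-score of the F/F0 ratio slope over 7 to 12 s after thallium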
Target sequence (P48048 whole entry, looked up): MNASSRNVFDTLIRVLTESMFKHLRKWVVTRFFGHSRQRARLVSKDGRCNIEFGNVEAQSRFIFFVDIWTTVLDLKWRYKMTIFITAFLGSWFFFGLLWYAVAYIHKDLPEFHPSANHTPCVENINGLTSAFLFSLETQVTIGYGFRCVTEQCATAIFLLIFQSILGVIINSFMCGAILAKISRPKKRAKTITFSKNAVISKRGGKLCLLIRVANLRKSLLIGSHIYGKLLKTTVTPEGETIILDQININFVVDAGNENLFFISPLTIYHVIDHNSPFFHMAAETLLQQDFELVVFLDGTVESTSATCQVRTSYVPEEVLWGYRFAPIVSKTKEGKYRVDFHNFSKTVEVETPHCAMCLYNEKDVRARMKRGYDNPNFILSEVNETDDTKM
WT yeast gro inh: growth inhibition of WT strain, primary screen, mitochondrial fusion inhibitor project, WT and mutant strains, chemical genetic; mitochondrial fusion phenotypic screen; inhibition, % at 10 µM; 2.1% of 190,000 active; in the data active = inhibition above about 58%; tested in S. cerevisiae
Cl transport mod: KCC2 cotransporter modulators, thallium flux, primary screen, cell-based, HEK293 KCC2, FluoZin-2 fluorescence, MLSMR; Solute carrier family 12 member 5 (Homo sapiens), Q9H2X9; KCC2 cells, thallium flux FluoZin-2 fluorescence; B-score of Tl+ flux slope (higher = more flux/activation; lower = inhibition) at 10 µM; 2.2% of 190,000 active; AID 1456, 2008;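 active = thallium flux slope and its plate-corrected score both differing from the plate sample mean at a set confidence after two filtering rounds, in either direction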;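 note: slope of fluorescence scaled to starting intensity during 10 to 20 s after thallium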
RBBP9 inhibitor: human RBBP9 inhibitors, primary screen, biochemical, fluorescence polarization, FP-Rh probe, HTS; 0.2% of 220,000 active; AID 1515, 2009; recombinant RBBP9; inhibition, % at 7.94 µM;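 active = inhibition above the campaign mean of all tested compounds plus 3 SD, cut at about 14% in these data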;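 note: plate controls were DMSO wells with RBBP9 for no effect and wells lacking RBBP9 protein for full effect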
Target sequence (O75884 whole entry, looked up): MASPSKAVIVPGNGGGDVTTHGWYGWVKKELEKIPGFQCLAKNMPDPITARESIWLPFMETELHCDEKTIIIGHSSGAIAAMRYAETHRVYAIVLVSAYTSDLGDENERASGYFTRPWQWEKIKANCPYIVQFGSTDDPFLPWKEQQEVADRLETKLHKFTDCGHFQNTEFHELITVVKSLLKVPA
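System: RBBP9 protein | Quantity: 2.5 µM RBBP9 dispensing solution, before mixing | Reagent: FP-Rh probe, 375 nM dispensing solution | Timing: Enzyme-compound preincubation 30 min, then probe labeling 45 min, 25 °C | Measured by: Fluorescence polarization | Read-out: % inhibition | Replication: One well per compound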
NCF1 inh: p47phox/p22phox peptide binding inhibitors, primary screen, biochemical, uHTS, NADPH oxidase regulatory subunit | Neutrophil cytosol factor 1 (Homo sapiens), P14598 | fluorescence polarization, 2 h | inhibition, % at 24.7 µM | 0.53% of 220,000 active;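 active = inhibition above about 30%, limit read from the data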;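 note: 0% = p47phox with labelled peptide and 100% = labelled peptide alone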
* marks the source's active call; other numbers are inactive results; . = no result shown; [ ] = dose if it differs, or a comment.

SMILES	14-3-3 Bad inh	ROMK primary	WT yeast gro inh	Cl transport mod	RBBP9 inhibitor	NCF1 inh
COc1ccc(-n2c(-c3ccc(Br)cc3)nc(=S)c3c2CCCC3)cc1	-1	.	63*	-1	-2	-20
COC(=O)Nc1nc(-c2ccccc2)c(C(=O)c2ccc(Cl)cc2)s1	0	2	7	0.42	-4	-2
COc1ccc(C(=O)C(CN2CCOCC2)c2ccccc2)cc1F (stereo unspecified)	33	-0.97	61*	.	-7	1
COc1cc(Cl)cc(/C=N/NC(N)=O)c1O	-18	-0.17	4	-0.11	-6	-1
O=C1/C(=C/c2cccc([N+](=O)[O-])c2)CCc2ccccc21	-1	0.17	55	-3	1	0
Cc1nn(CC(=O)Nc2ccc3c(c2)oc2ccccc23)c(=O)c2ccccc12	66	0.9	9	0.22	-10	39*
Cc1csc(NC(=O)c2c(O)c3c(n(CC(C)C)c2=O)CCCC3)n1	12	.	63*	0.35	3	-7
Cn1c(=O)c(=O)n(C)c2cc(S(=O)(=O)NCCOc3ccccc3)ccc21	-5	0.31	-4	-0.42	-4	4
COCCCNCCCCOc1c(Cl)cc(C)cc1Br	79*	.	15	-0.41	-1	-2
CCCOC(=S)NC(=O)c1sc2ccccc2c1Cl	-2	.	8	60*	-10	-10
CCN(CC)C(C)C#CCC(c1ccccc1)c1ccccc1 (stereo unspecified)	1	.	.	-0.75	10	-16
Cc1c(C#N)c(N=CN(C)C)c(C(=O)c2ccc(Br)cc2)n1-c1ccc(Cl)cc1	-4	-0.24	61*	0.19	-8	-10
CCOC(=O)c1ccccc1NC(=O)c1c(F)c(F)c(F)c(F)c1F	81*	-1	50	1.3	3	-7
O=C1S/C(=C\c2ccc(O)c([N+](=O)[O-])c2)C(=O)N1Cc1cccc([N+](=O)[O-])c1	7	.	86*	.	-2	-14
COc1cccc(C2CCCCN(C)C2=O)c1 (stereo unspecified)	2	.	.	0.66	-8	8
O=C(CN1CCN(CCO)CC1)Nc1ccccc1	73*	-0.61	15	0.25	2	7
CCN(CC(=O)Nc1ccccc1Br)C1CCCCC1	-9	-0.82	6	0.84	-2	-4
CC(C)C(=O)N(c1ccc2oc(=O)sc2c1)S(=O)(=O)c1ccccc1	-3	1.1	-5	.	-5	-4
COc1ccc(N2CC(C(=O)N/N=C/c3cc([N+](=O)[O-])ccc3O)CC2=O)cc1 (stereo unspecified)	-5	0.69	-22	-2.2	-5	-10
Cc1cc(C(F)(F)F)n(-c2ccc(N)cc2)n1	-9	-0.94	-9	0.32	-6	1
COc1ccccc1NC(=S)N(Cc1ccc(C)cc1)Cc1ccccn1	-22	-0.12	-7	0.0078	6	-1
Cc1ccn2c(Nc3ccccc3C)c(-c3ccccn3)nc2c1	-23	0.21	72*	-0.048	-3	1
CC1CC(C)CN(C(=O)CSc2nc(N)cc(=O)[nH]2)C1 (stereo unspecified)	-19	-1.8	-10	0.14	-11	0
O=C(O)c1ccccc1C(=O)Nc1ccc(Br)c(C(F)(F)F)c1	-3	.	.	1.4	0	-1
Nc1nc(-c2ccc3c(c2)NC(=O)CO3)cs1	78*	-0.013	0	0.5	6	-16
SMILES	14-3-3 Bad inh	ROMK primary	WT yeast gro inh	Cl transport mod	RBBP9 inhibitor	NCF1 inh
C[C@]12CC[C@@H]3c4cc(O)c(O)cc4CC[C@H]3[C@@H]1CC[C@@H]2O	11	.	6	1.3	24*	14
Cc1cccc(N2C(=O)C(Oc3ccc(Cl)cc3Cl)C2C=O)c1C (stereo unspecified)	-13	-4.9*	75*	-3*	-5	2
CCN(CC(=O)Nc1ccc(C)c(F)c1)CC(=O)NC(C)(C)C	-2	1	2	-0.5	10	.
CCOC(=O)c1c(NS(=O)(=O)c2cccc(OC)c2)sc2c1CCC2	6	-0.31	27	38*	-3	-20
Cc1ccc(Nc2nc(N)c([N+](=O)[O-])c(N3CCC(C)CC3)n2)cc1C	-2	-0.43	95*	0.015	-8	3
Cc1nn(-c2ccccc2)c(C)c1-c1nnc(-c2c(C)nn(-c3ccccc3)c2C)o1	2	.	.	-1.3	-4	-8
Cc1ccc2sc(N(CCCN(C)C)C(=O)c3ccc(Br)s3)nc2c1C	-2	-0.1	87*	0.41	2	-4
CCCC(c1nnnn1Cc1ccccc1)N1CCN(c2ccccc2OC)CC1 (stereo unspecified)	84*	.	-9	.	3	-2
COC(=O)C(C)N(C(=O)c1cccc2ccccc12)c1c(C)cccc1C (stereo unspecified)	-4	.	39	-3.7*	-10	-17
CS(=O)(=O)N1CCN(C(=O)c2ccc(Cl)s2)CC1	-14	0.23	5	0.3	1	-12
O=C(CCCSc1nc2ccccc2[nH]1)N1CCN(c2ccc([N+](=O)[O-])cc2)CC1	-12	-5.4*	-14	-1.2	9	-3
CCOC(=O)N1CCN(CC(O)COC2CC(C)CCC2C(C)C)CC1 (stereo unspecified)	34	.	77*	-0.57	-3	-4
Cn1c(N/N=C/c2ccccc2)nc2sc3c(c2c1=O)CCC3	-4	.	62*	1	-6	-14
O=C(COC(=O)COc1ccc2ccccc2c1)NCC(F)(F)F	1	0.024	12	-3	-7	-1
CCCOc1ccccc1/C=C(\C#N)C(=O)Nc1cccnc1	5	.	.	-2	-7	-4
O=C(NC(=S)Nc1ccc(N2CCOCC2)cc1)c1cccc(Cl)c1	-23	-0.44	32	6.9*	-3	-16
Cc1onc(-c2ccccc2)c1C(=O)NNC(=S)NC(=O)c1ccc(Br)cc1	6	0.31	31	20*	-15	-31
CN(C)Cc1c(O)ccc2c(-c3ccccc3)cc(=O)oc12	0	-0.2	4	0.95	-6	3
Cc1nc(N(C)Cc2ccccc2)c2nnn(Cc3ccccc3)c2n1	5	-0.33	80*	.	3	7
COc1ccc(C(C)(C)C)cc1S(=O)(=O)n1ccnc1C	-3	1.4	1	-2.2	11	-11
